Measurements from PubChem BioAssay AID624007 (Broad Institute, 2012).
Unmarked numbers belong to inactive results.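 Rule for the calls: active = compounds lowering the uptake signal whose fitted half-maximal concentration is at most twice their top valid dose; inconclusive = flat curve between 30% and 70% signal loss, or poor fit; inactive = opposite direction, flat near zero, or potency beyond limit.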

Test: DiI-HDL uptake inhibition in parental ldlA7 cells, dose response, counter-screen for SR-BI HDL uptake inhibitor project, cell-based, CHO ldlA7, fluorescence, dry powder, set 2 (AID 624007)
Details: 3 h
Method in brief: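 assay system = ldlA7 CHO cells without LDL receptor, no mSR-BI overexpression | timing = 3 h exposure at 37 °C | signal = bottom-read fluorescence after PBS washes, excitation 550 nm, emission 595 nm | reagent = DiI-labelled HDL, 10 µg/mL final | doses = pin-transferred compounds | medium = HEPES-buffered (pH 7.4) F12 plus 0.5% fatty acid-free BSA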

## CC(C)NC(=O)Nc1ccc2c(c1)C(=O)N([C@H](C)CO)C[C@@H](C)[C@H](CN(C)S(=O)(=O)c1ccc(Cl)cc1)O2
At 0.001 nM
  DiI-HDL uptake signal change vs neutral control (%), lower = more inhibition: -2.43%
At 0.1 nM
  DiI-HDL uptake signal change vs neutral control (%), lower = more inhibition: 5.95%

## CC(C)NC(=O)Nc1ccc2c(c1)C(=O)N([C@@H](C)CO)C[C@H](C)[C@@H](CN(C)S(=O)(=O)c1ccc(Cl)cc1)O2
At 0.002 nM
  DiI-HDL uptake signal change vs neutral control (%), lower = more inhibition: 5.3%

## CC(C)NC(=O)Nc1ccc2c(c1)CC(=O)N([C@H](C)CO)C[C@@H](C)[C@H](CN(C)S(=O)(=O)c1ccc(Cl)cc1)O2
At 0.1 nM
  DiI-HDL uptake signal change vs neutral control (%), lower = more inhibition: 4.77%

## CC(C)NC(=O)Nc1ccc2c(c1)C(=O)N([C@H](C)CO)C[C@@H](C)[C@@H](CN(C)S(=O)(=O)c1ccc(Cl)cc1)O2
At 0.6 nM
  DiI-HDL uptake signal change vs neutral control (%), lower = more inhibition: 5.71%

## CC(C)NC(=O)Nc1ccc2c(c1)C(=O)N([C@@H](C)CO)C[C@@H](C)[C@@H](CN(C)S(=O)(=O)c1ccc(Cl)cc1)O2
At 1.6 nM
  DiI-HDL uptake signal change vs neutral control (%), lower = more inhibition: 4.53%

## CC(C)NC(=O)Nc1ccc2c(c1)C(=O)N([C@H](C)CO)C[C@H](C)[C@H](CN(C)S(=O)(=O)c1ccc(Cl)cc1)O2
At 15 nM
  DiI-HDL uptake signal change vs neutral control (%), lower = more inhibition: 8.44%

## CC(C)NC(=O)Nc1ccc2c(c1)C(=O)N([C@@H](C)CO)C[C@H](C)[C@H](CN(C)S(=O)(=O)c1ccc(Cl)cc1)O2
At 46 nM
  DiI-HDL uptake signal change vs neutral control (%), lower = more inhibition: 8.74%

## CC(C)NC(=O)Nc1cccc2c1O[C@@H](CN(C)S(=O)(=O)c1ccc(Cl)cc1)[C@H](C)CN([C@H](C)CO)C2=O
At 420 nM
  DiI-HDL uptake signal change vs neutral control (%), lower = more inhibition: 9.23%
